From ChEMBL document CHEMBL3259614, “Design, synthesis, and structure-activity relationship studies of novel fused heterocycles-linked triazoles with good activity and water solubility” (J Med Chem, 2014)

Columns and labels:
[1] = AUC (0 to infinity) in Sprague-Dawley rat at 5 mg/kg, iv; type: ADME, organism-based; set-up: dose 5 mg/kg, route intravenous, time infinity; conditions: plasma
How it was run: (§1)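 Male Sprague−Dawley rats (200−250 g), seven per group, dosed orally at 10 mg/kg or intravenously at 3 or 5 mg/kg in 5% DMSO + 5% Tween 80 in 90% saline. Serial retrobulbar blood samples were quantified by LC-MS. Parameters were derived from mean plasma concentrations by noncompartmental analysis. For the disulfate salt, values are based on the active free base measured.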

[2] = Intrinsic clearance in Sprague-Dawley rat liver microsomes assessed per mg protein at 0.1 uM by LC/MS/MS analysis; type: ADME
How it was run: (§2)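 Male Sprague−Dawley rat liver microsomes (0.33 mg/mL protein) in 0.1 M Tris-HCl pH 7.4 with 5 mM MgCl₂ and 1 mM NADPH. Compound at a final 0.1 μM (0.01% DMSO, 0.005% BSA), incubated at 37 °C. Samples taken at 0, 7, 17, 30 and 60 min were quenched in methanol, and parent compound was measured by LC/MS/MS. t1/2 and Clint were then calculated.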

[3] = Elimination half life in Sprague-Dawley rat liver microsomes at 0.1 uM by LC/MS/MS analysis; type: ADME; conditions: read-out: beta t1/2; how it was run: as §2
[4] = tested on: Hepatocyte; test: Cytotoxicity against rat hepatocytes assessed as reduction in survival rate at 5 to 40 uM after 48 hrs by SRB assay; type: cell-based
[5] = tested on: Candida albicans; test: Antimicrobial activity against Candida albicans SC5314 infected in ICR mouse assessed as mean survival days at 3.2 mg/kg, iv qd for 5 days starting 2 hrs post infection (reference value: 9.0 +/- 0.67 days); type: functional
[6] = Cmax in Sprague-Dawley rat at 10 mg/kg, po; type: ADME, organism-based; set-up: dose 10 mg/kg, route oral; conditions: in vivo; how it was run: as §1
[7] = AUC (0 to infinity) in Sprague-Dawley rat at 10 mg/kg, po; type: ADME, organism-based; set-up: time infinity, dose 10 mg/kg, route oral; conditions: plasma; how it was run: as §1
[8] = tested on: Candida albicans; test: Antimicrobial activity against Candida albicans SC5314 infected in ICR mouse assessed as mean survival days at 10 mg/kg, iv qd for 5 days starting 2 hrs post infection (reference value: 9.0 +/- 0.67 days); type: functional
[9] = Half life in Sprague-Dawley rat at 10 mg/kg, po; type: ADME, organism-based; set-up: dose 10 mg/kg, route oral; conditions: in vivo; how it was run: as §1
[10] = tested on: Candida albicans; test: Antimicrobial activity against Candida albicans SC5314 infected in ICR mouse assessed as mean survival days at 0.32 mg/kg, iv qd for 5 days starting 2 hrs post infection (reference value: 9.0 +/- 0.67 days); type: functional
[11] = Tmax in Sprague-Dawley rat at 10 mg/kg, po; type: ADME, organism-based; set-up: dose 10 mg/kg, route oral; conditions: in vivo; how it was run: as §1
[12] = tested on: Candida albicans; test: Antimicrobial activity against Candida albicans SC5314 infected in ICR mouse assessed as mean survival days at 1 mg/kg, iv qd for 5 days starting 2 hrs post infection (reference value: 9.0 +/- 0.67 days); type: functional
[13] = Oral bioavailability in Sprague-Dawley rat at 10 mg/kg; type: ADME, organism-based; conditions: in vivo; how it was run: as §1
[14] = Half life in Sprague-Dawley rat at 5 mg/kg, iv; type: ADME, organism-based; set-up: dose 5 mg/kg, route intravenous; conditions: in vivo; how it was run: as §1
[15] = Clearance in Sprague-Dawley rat at 5 mg/kg, iv; type: ADME, organism-based; set-up: dose 5 mg/kg, route intravenous; conditions: in vivo; how it was run: as §1

C[C@@H](N1CCc2nc(-c3cncnc3)sc2C1)[C@](O)(Cn1cncn1)c1ccc(F)cc1F.O.O=S(=O)(O)O
AUC(0-inf) [1]: 1190 ng·h/mL | microsomal CLint at 0.1 µM [2]: 65 µL/min/mg | half-life at 0.1 µM [3]: 32.4 min | Activity [4]: Non-toxic | Survival [5]: 9.8 days | Cmax [6]: 164 ng/mL | AUC(0-inf) [7]: 141 ng·h/mL | Survival [8]: 11.1 days | half-life [9]: 27.6 min | Survival [10]: 8.8 days | Tmax [11]: 15 min | Survival [12]: 7.8 days | bioavailability [13]: 5.8% | half-life [14]: 25.2 min | clearance [15]: 72.5 mL/min/kg
